“And” between values parts separate entries of the source, which are not always exact repeats. Equal entries are not always repeated. The source made the active and inactive calls. No cut-off for these calls is given here.
Legend:
[1] = Displacement of [3H]methyllycaconitine from chimeric alpha-7nAChR D197A mutant/5HT3A receptor in tsA201 cells; assay type: cell-based, Homo sapiens
Summary of the method: (§1)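 tsA-201 cells transiently transfected with 4 µg WT or mutant α7/5-HT3A chimera and assayed 2 days later. Membranes washed twice at 50000g in 50 mM Tris-HCl pH 7.2. Incubated with 0.5 nM [3H]MLA and compound for 2.5 h at room temperature with shaking; nonspecific binding with 5 mM (S)-nicotine. PEI-soaked GF/C filtration, scintillation counting. Ki derived; duplicate, 3–7 experiments.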

tsA201 [2] = assay: Displacement of [3H]methyllycaconitine from chimeric alpha-7nAChR W55A/Y195A mutant /5HT3A receptor in tsA201 cells; assay type: cell-based; conditions: Homo sapiens; summary of the method: as §1
[3] = Displacement of [3H]methyllycaconitine from chimeric alpha-7nAChR K145R mutant /5HT3A receptor in tsA201 cells; assay type: cell-based, Homo sapiens; summary of the method: as §1
[4] = Antagonist activity at human alpha7nAChR Y93A mutant co-expressed with human Ric3 in tsA201 cells by FMP assay; assay type: functional, cell-based
[5] = Antagonist activity at human alpha7 nAChR W149Y mutant co-expressed with human Ric3 in tsA201 cells by FMP assay; assay type: functional, cell-based
[6] = Antagonist activity at human alpha-7 nAChR Y188A mutant coexpressed with human Ric3 in tsA201 cells by FMP assay; assay type: functional, cell-based
[7] = Antagonist activity at human alpha-7 nAChR Y195A mutant coexpressed with human Ric3 in tsA201 cells by FMP assay; assay type: functional, cell-based
[8] = molecular target: Neuronal acetylcholine receptor; alpha4/beta2 (Rattus norvegicus, UniProt P09483+P12390); assay: Displacement of [3H]epibatidine from rat recombinant alpha-4-beta-2 nAChR in HEK293 cell line; assay type: cell-based
Sequence of Neuronal acetylcholine receptor; alpha4/beta2 (P09483 whole entry): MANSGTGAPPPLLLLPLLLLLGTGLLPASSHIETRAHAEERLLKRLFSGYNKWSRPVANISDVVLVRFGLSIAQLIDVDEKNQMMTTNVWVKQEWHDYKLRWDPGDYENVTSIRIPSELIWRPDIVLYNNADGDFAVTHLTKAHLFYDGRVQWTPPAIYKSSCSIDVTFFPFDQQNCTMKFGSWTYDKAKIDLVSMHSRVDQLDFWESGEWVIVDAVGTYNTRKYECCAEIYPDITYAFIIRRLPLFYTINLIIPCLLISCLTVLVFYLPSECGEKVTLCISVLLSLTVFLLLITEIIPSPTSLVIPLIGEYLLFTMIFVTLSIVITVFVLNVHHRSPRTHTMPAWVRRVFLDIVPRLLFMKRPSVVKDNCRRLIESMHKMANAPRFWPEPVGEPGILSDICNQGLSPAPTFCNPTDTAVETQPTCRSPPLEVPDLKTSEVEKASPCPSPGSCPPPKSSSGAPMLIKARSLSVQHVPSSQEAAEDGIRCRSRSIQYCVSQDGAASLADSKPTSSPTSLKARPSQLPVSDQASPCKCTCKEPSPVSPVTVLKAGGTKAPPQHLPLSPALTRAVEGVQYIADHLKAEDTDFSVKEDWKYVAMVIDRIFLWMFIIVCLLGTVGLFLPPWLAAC
Sequence of Neuronal acetylcholine receptor; alpha4/beta2 (P12390 whole entry): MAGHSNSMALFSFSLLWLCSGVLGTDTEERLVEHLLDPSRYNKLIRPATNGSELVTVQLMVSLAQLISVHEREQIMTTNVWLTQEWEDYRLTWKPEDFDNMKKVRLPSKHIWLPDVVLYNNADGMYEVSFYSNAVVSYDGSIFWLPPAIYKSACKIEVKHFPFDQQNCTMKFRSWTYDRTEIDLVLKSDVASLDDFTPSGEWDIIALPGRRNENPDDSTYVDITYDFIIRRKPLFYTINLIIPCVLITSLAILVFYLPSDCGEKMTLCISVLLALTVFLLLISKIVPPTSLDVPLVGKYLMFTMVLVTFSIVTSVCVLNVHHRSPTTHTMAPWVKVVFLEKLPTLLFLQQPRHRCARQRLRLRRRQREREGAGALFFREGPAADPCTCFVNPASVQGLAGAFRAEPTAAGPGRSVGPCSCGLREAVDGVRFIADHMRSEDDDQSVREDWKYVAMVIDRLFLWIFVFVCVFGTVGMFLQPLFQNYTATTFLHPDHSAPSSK

[9] = molecular target: T1, Neuronal acetylcholine receptor; alpha3/beta4 (Rattus norvegicus, UniProt P04757+P12392); assay: Displacement of [3H]epibatidine from recombinant rat alpha-3-beta-4 nAChr in HEK293 cell line; assay type: cell-based
T1 sequence (P04757 whole entry): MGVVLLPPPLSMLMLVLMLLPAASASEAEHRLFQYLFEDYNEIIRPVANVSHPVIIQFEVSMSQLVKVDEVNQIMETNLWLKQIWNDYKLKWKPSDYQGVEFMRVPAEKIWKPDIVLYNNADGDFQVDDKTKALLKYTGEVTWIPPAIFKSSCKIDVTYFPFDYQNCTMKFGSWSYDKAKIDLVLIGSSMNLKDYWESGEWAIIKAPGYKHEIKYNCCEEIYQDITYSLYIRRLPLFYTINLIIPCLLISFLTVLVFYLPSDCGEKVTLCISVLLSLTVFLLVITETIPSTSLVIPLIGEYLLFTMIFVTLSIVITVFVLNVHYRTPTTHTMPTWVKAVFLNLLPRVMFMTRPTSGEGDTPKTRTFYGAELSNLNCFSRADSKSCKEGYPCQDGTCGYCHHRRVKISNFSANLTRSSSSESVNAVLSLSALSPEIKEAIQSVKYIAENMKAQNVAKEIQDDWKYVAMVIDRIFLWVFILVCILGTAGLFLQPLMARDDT
T1 sequence (P12392 whole entry): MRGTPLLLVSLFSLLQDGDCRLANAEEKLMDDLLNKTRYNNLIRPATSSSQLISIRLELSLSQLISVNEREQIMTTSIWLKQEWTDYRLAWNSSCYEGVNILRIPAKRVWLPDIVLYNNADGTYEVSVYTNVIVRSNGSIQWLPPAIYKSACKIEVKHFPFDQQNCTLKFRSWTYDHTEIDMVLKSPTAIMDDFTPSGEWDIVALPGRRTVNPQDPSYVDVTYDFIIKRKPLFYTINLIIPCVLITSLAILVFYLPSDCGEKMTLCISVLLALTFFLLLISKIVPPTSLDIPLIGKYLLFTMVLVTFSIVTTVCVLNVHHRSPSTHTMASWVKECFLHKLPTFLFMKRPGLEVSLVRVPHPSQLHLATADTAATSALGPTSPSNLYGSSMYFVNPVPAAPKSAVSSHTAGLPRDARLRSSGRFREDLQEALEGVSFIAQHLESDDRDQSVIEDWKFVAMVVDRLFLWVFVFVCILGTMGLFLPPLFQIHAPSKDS

[10] = molecular target: Neuronal acetylcholine receptor; alpha4/beta4 (Rattus norvegicus, UniProt P09483+P12392); assay: Displacement of [3H]epibatidine from recombinant rat alpha-4-beta-4 nAChr in HEK293 cell line; assay type: cell-based
Sequence of Neuronal acetylcholine receptor; alpha4/beta4 (P09483 whole entry): as the sequence (P09483 whole entry) above
Sequence of Neuronal acetylcholine receptor; alpha4/beta4 (P12392 whole entry): as the sequence (P12392 whole entry) above

[11] = molecular target: T2, Neuronal acetylcholine receptor subunit alpha-7 (Homo sapiens, UniProt P36544); assay: Displacement of [3H]methyllycaconitine from human alpha-7 in tsA201 cells coexpressed with 5HT3A receptor; assay type: cell-based
Target sequence in this assay (P36544 whole entry): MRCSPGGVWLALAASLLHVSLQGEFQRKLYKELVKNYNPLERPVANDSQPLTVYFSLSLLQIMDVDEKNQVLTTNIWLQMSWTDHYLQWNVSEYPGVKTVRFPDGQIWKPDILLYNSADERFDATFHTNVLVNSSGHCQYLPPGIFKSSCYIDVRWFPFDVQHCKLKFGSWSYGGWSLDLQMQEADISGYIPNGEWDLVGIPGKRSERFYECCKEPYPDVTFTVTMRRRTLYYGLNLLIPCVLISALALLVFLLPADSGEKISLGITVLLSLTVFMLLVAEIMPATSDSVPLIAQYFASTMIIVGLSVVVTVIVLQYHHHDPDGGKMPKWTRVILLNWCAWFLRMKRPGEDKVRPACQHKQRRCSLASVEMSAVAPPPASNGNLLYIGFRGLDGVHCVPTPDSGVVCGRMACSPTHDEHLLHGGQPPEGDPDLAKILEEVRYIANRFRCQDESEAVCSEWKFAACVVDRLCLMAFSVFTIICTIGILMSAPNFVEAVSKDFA

[12] = molecular target: T2, Neuronal acetylcholine receptor subunit alpha-7; assay: Displacement of [3H]methyllycaconitine from alpha7 nAChR in tsA201 cells co-expressed with Ric3; assay type: cell-based
Target sequence in this assay (P36544 whole entry): as above

[13] = molecular target: T3, 5-hydroxytryptamine receptor 3A (Homo sapiens, UniProt P46098); assay: Displacement of [3H]GR65630 from human 5HT3A receptor in HEK293 cells; assay type: cell-based
T3 sequence (P46098 whole entry): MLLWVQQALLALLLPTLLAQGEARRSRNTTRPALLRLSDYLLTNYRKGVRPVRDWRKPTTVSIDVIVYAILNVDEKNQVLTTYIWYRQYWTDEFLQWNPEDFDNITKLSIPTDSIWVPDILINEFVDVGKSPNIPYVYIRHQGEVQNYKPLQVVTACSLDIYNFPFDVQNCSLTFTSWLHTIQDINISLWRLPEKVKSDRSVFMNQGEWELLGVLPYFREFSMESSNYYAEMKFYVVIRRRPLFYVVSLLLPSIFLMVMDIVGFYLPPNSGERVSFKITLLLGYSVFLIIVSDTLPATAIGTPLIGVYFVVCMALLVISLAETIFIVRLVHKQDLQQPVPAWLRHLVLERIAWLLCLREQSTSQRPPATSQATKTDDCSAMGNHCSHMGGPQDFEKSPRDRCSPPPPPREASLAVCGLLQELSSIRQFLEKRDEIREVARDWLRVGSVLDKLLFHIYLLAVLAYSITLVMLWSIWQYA

[14] = molecular target: T2, Neuronal acetylcholine receptor subunit alpha-7; assay: Antagonist activity at human alpha-7 nAChR in tsA201 cells coexpressed with Ric3 by FMP assay; assay type: functional, cell-based
Target sequence in this assay (P36544 whole entry): as the sequence (P36544 whole entry) above

[15] = molecular target: T1, Neuronal acetylcholine receptor; alpha3/beta4; assay: Antagonist activity at rat alpha3beta4 nAChR expressed in HEK293 cells by FMP assay; assay type: functional, cell-based, Homo sapiens; conditions: read-out: IC50
[16] = molecular target: T3, 5-hydroxytryptamine receptor 3A; assay: Antagonist activity at human 5HT3A receptor expressed in HEK293 cells by FMP assay; assay type: functional, cell-based; conditions: read-out: IC50
cells = assay type: functional, cell-based; conditions: Homo sapiens, HEK293
[17] = molecular target: T4, Glycine receptor subunit alpha-1 (Homo sapiens, UniProt P23415); assay: Antagonist activity at human glycine alpha-1 receptor in HEK293 cells by FMP assay; assay type: functional, cell-based
T4 sequence (P23415 whole entry): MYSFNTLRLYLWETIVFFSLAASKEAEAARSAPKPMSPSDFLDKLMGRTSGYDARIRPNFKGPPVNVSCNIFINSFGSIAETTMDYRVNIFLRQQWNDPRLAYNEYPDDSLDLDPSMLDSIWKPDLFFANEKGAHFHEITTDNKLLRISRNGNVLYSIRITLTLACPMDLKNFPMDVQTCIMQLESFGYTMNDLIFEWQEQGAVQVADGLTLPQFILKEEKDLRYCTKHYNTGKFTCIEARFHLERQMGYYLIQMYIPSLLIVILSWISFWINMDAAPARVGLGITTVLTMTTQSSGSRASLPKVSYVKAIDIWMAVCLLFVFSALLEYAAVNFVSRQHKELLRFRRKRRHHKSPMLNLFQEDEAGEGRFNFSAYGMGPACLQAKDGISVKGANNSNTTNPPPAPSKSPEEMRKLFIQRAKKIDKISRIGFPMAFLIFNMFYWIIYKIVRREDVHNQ

[18] = molecular target: T2, Neuronal acetylcholine receptor subunit alpha-7; assay: Displacement of [3H]methyllycaconitine from chimeric alpha7nAChR/5HT3A in tsA201 cells; assay type: cell-based
Target sequence in this assay (P36544 23-502 limits assumed): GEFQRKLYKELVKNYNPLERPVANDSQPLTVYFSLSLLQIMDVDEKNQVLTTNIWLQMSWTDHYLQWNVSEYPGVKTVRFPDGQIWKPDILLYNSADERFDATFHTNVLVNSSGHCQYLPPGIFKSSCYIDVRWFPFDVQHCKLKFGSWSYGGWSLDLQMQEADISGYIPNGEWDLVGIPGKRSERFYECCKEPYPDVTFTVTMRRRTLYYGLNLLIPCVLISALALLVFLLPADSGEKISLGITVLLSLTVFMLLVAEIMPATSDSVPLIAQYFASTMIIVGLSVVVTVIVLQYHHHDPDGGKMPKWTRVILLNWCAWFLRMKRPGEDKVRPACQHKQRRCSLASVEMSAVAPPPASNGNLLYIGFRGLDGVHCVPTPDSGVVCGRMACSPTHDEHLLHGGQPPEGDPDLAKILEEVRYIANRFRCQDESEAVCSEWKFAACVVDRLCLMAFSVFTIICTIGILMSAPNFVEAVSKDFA

[19] = Displacement of [3H]methyllycaconitine from chimeric alpha-7nAChR W55A mutant /5HT3A receptor in tsA201 cells; assay type: cell-based, Homo sapiens; summary of the method: as §1
[20] = Displacement of [3H]methyllycaconitine from chimeric alpha7nAChR W55Y mutant/5HT3A receptor in tsA201 cells; assay type: cell-based, Homo sapiens; summary of the method: as §1
[21] = Displacement of [3H]methyllycaconitine from chimeric alpha7nAChR R79A mutant/5HT3A receptor R79A mutant in tsA201 cells; assay type: cell-based, Homo sapiens; summary of the method: as §1
tsA201 [22] = assay: Displacement of [3H]methyllycaconitine from chimeric alpha-7nAChR Y93A mutant/5HT3A receptor in tsA201 cells; assay type: cell-based; conditions: Homo sapiens; summary of the method: as §1
[23] = Displacement of [3H]methyllycaconitine from chimeric alpha-7nAChR N107A mutant/5HT3A receptor in tsA201 cells; assay type: cell-based, Homo sapiens; summary of the method: as §1
[24] = Displacement of [3H]methyllycaconitine from chimeric alpha7nAChR K145A mutant/5HT3A receptor in tsA201 cells; assay type: cell-based, Homo sapiens; summary of the method: as §1
[25] = Displacement of [3H]methyllycaconitine from chimeric alpha-7nAChR S148A mutant /5HT3A receptor in tsA201 cells; assay type: cell-based, Homo sapiens; summary of the method: as §1
tsA201 [26] = assay: Displacement of [3H]methyllycaconitine from chimeric alpha-7nAChR W149A mutant/5HT3A receptor in tsA201 cells; assay type: cell-based; conditions: Homo sapiens; summary of the method: as §1
tsA201 [27] = assay: Displacement of [3H]methyllycaconitine from chimeric alpha-7nAChR W149Y mutant/5HT3A receptor W149Y mutant in tsA201 cells; assay type: cell-based; conditions: Homo sapiens; summary of the method: as §1
[28] = Displacement of [3H]methyllycaconitine from chimeric alpha-7nAChR S150A mutant/5HT3A receptor in tsA201 cells; assay type: cell-based, Homo sapiens; summary of the method: as §1
[29] = Displacement of [3H]methyllycaconitine from chimeric alpha-7nAChR Y168A mutant/5HT3A receptor in tsA201 cells; assay type: cell-based, Homo sapiens; summary of the method: as §1
tsA201 [30] = assay: Displacement of [3H]methyllycaconitine from chimeric alpha-7nAChR Y188A mutant/5-HT3A receptor in tsA201 cells; assay type: cell-based; conditions: Homo sapiens; summary of the method: as §1
[31] = Displacement of [3H]methyllycaconitine from chimeric alpha7nAChR Y195A mutant/5HT3A receptor in tsA201 cells; assay type: cell-based, Homo sapiens; summary of the method: as §1
[32] = Displacement of [3H]methyllycaconitine from chimeric alpha-7nAChR Y195F mutant/5HT3A receptor in tsA201 cells; assay type: cell-based, Homo sapiens; summary of the method: as §1
[33] = molecular target: T2, Neuronal acetylcholine receptor subunit alpha-7
Target sequence in this assay (P36544 whole entry): as the sequence (P36544 whole entry) above

In the case of `C[N+]12CC[C@@H]3[C@@H]4[C@@H]5[C@@H](OCC=C(C1)[C@@H]5C[C@@H]32)N1c2ccccc2[C@@]23CC[N+]5(C)CC6=CCO[C@H]([C@@H]([C@H]12)[C@H]6C[C@@H]35)N4c1ccccc1.[I-].[I-]` (stereo partly drawn), the Ki [1] is reported as 550 nM, the pKi [1] is reported as 6.26 and the Activity (tsA201 [2]) is reported as “inactive”. The Ki [3] was 430 nM, the pKi [3] was 6.37 and the IC50 ([4]; read-out: IC50) was 1300 nM. It also gave an IC50 ([4]; read-out: pIC50 (converted)) of 1320 nM, an IC50 ([5]; read-out: IC50) of 2700 nM and an IC50 ([5]; read-out: pIC50 (converted)) of 2690 nM. For the same compound, the IC50 ([6]; read-out: IC50) was 2500 nM, the IC50 ([6]; read-out: pIC50 (converted)) was 2450 nM and the IC50 ([7]; read-out: IC50) was 7100 nM. It also gave an IC50 ([7]; read-out: pIC50 (converted)) of 7080 nM, a pKi ([8]; hek293) of under 4 and a Ki ([8]; read-out: Ki) of over 100000 nM. It also gave a Ki [9] of 30000 nM, a Ki [10] of over 100000 nM and a pKi ([10]; hek293) of under 4. For the same compound, the Ki ([11]; read-out: Ki) was 300 nM, the Ki ([11]; read-out: pKi (converted)) was 316 nM and the Ki ([12]; read-out: Ki) was 210 nM. It also gave a Ki ([12]; read-out: pKi (converted)) of 200 nM, a Ki [13] of 11000 nM and an IC50 ([14]; read-out: IC50) of 1500 nM. The IC50 ([14]; read-out: pIC50 (converted)) was 1480 nM, the IC50 [15] was 30000 nM and the IC50 [16] was 30000 nM. The IC50 (cells; read-out: IC50) was over 100000 nM, the IC50 (cells; read-out: pIC50 (converted)) was over 100000 nM and the IC50 [17] was over 100000 nM. The pIC50 ([17]; hek293) was under 4, the Ki [18] was 330 nM and the pKi [18] was 6.48. The Ki [19] was 850 nM, the pKi [19] was 6.07 and the Ki [20] was 300 nM. It also gave a pKi [20] of 6.53, a Ki [21] of 660 nM and a pKi [21] of 6.18. For the same compound, the Activity (tsA201 [22]) was “inactive”, the Ki [23] was 330 nM and the pKi [23] was 6.48. The Ki [24] was 250 nM, the pKi [24] was 6.6 and the Ki [25] was 790 nM. The pKi [25] was 6.1, the Activity (tsA201 [26]) was “inactive” and the Activity (tsA201 [27]) was “inactive”. For the same compound, the Ki [28] was 500 nM, the pKi [28] was 6.3 and the Ki [29] was 310 nM. For the same compound, the pKi [29] was 6.51, the Activity (tsA201 [30]) was “inactive” and the Ki [31] was 2900 nM. It also gave a pKi [31] of 5.54, a Ki [32] of 390 nM and a pKi [32] of 6.41. The IC50 [33] was 1500 nM and 1510 nM.

Source: ChEMBL document CHEMBL1148788 (J Med Chem, 2007)
